PHOSPHO1 block: PubChem AID 1565. Phosphoethanolamine/phosphocholine phosphatase (Homo sapiens), Q8TCT1. recombinant PHOSPHO1, absorbance phosphatase assay. inhibition, % at 13.3 µM. 290,000 compounds, 1.1% hits; in the data active = inhibition above about 60%
CHT block: inhibitors of human choline transporter CHT | AID 488975, 2010 | High affinity choline transporter 1 (Homo sapiens), Q9GZV3 | 310,000 compounds, 0.86% hits | B-score at 10 µM | CHT-expressing cells, membrane potential dye, choline response; stronger effect = lower value;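 active = B-score over 3 SD under the library average, and starting fluorescence ratio not unusually high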;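 note: choline stimulus applied at its EC90 after an EC20 pre-addition; B-score computed on integrated fluorescence ratio after choline addition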
Target sequence (Q9GZV3 whole entry, looked up): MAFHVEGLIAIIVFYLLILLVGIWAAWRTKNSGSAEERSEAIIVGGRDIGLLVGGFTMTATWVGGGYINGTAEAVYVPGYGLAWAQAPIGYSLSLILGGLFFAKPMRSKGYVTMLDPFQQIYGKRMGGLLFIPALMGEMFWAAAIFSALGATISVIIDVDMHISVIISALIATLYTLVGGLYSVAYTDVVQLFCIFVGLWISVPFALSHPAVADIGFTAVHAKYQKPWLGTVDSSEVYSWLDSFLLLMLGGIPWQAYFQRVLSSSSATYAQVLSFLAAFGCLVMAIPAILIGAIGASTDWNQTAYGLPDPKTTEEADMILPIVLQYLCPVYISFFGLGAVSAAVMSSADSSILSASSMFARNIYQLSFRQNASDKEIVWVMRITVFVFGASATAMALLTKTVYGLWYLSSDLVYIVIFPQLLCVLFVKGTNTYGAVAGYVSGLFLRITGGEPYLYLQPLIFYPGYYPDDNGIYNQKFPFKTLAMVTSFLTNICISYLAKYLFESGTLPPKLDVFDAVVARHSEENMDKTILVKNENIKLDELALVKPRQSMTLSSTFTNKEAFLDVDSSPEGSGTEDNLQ
HSF1 inh: HSF1 inhibitors in luciferase reporter cells, primary screen, cell-based, NIH3T3, luminescence | NIH3T3-HGL HSE-luciferase, MG132-induced, luminescence 8 h; stronger effect = lower value | activity change, negative = inhibition, % at 7.5 µM (by protocol) | 300,000 compounds, 0.77% hits;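 active = more than half of replicate wells show activity change below -50%, luminescence cut by over half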;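 note: luciferase reports HSF-1 transcriptional activity via heat shock element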
Lipid droplet: inhibitors of hepatocyte lipid droplet formation, primary screen, imaging, high-throughput imaging, BODIPY stain; AML12 mouse hepatocytes, oleate lipid droplets; inhibition, % at 6.5 µM; 240,000 compounds, 0.4% hits;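 active = lipid droplet intensity inhibited by at least 50%, with more than 500 cells counted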
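Assay system: AML12 hepatocytes (mouse); Probe or stimulus: oleic acid at 100 µM to induce lipid droplet formation; Dosing: compound at 6.5 µM only; Schedule: compound with oleate, overnight; Detection: fluorescence imaging, 20x objective, two fields per well; Measure: % inhibition of lipid droplet signal.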
CHT allo act: CHT positive allosteric modulators, primary screen, cell-based, membrane potential dye, choline EC20; B-score at 10 µM; AID 488977, 2010; 310,000 compounds, 0.49% hits; High affinity choline transporter 1 (Homo sapiens), Q9GZV3; CHT-expressing cells; stronger effect = higher value; LV-AA mutant CHT in HEK293 cells;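 active = initial fluorescence not abnormally high and integrated response B-score, plate-corrected, over 3 SD above library mean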
HSF1 activator: HSF-1 activators, primary screen, NIH3T3-HGL cells, MG132 stress, luminescence, single point | NIH3T3-HGL HSF-1 luciferase reporter, 8 h; 100% = twice DMSO control signal | activation, % at 9 µM | 300,000 compounds, 1.7% hits | AID 504408, 2011;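 active = mean replicate activation of at least 50% with a set share of replicates each reaching 50%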
Of the large screens only hits and unclear results are named; the others gave an inactive call. This is a sample that favours compounds with a hit; in the whole collection about 4.9% have one here.

Cn1c(=O)c2c(ncn2CC(=O)NC2CCCCC2)n(C)c1=O	none
Cc1ccc(NCc2nc3ccccc3n2C)cc1C	PHOSPHO1 block 60, HSF1 activator inconclusive
Cn1cccc1C(=O)NC(=O)COC(=O)C12CC3CC(CC(O)(C3)C1)C2	HSF1 inh -61
CCc1cc2c(NCC3CCCO3)ncnc2s1 (configuration not stated)	none (no result: Lipid droplet)
Cc1nn(CC(=O)N2N=C(C(F)F)CC2(O)C(F)F)c(C)c1[N+](=O)[O-] (configuration not stated)	none
COc1ccc2c(CC(=O)OCC(=O)N3CCc4ccccc43)coc2c1	none
Cc1cc(C)n(-c2ccc(C(=O)Nc3ccc(S(=O)(=O)NCc4ccco4)cc3)cc2)n1	none (no result: Lipid droplet)
Cc1cc(C)c(NC(=O)CSc2nncn2-c2cccnc2)c(C)c1	HSF1 inh -54
C=CCNC(=S)Nc1sc2c(c1C(=O)OCC)CCN(C(=O)OCC)C2	HSF1 activator 61
O=c1[nH]c(C2CCN(S(=O)(=O)c3cccc(Cl)c3)CC2)nc2c1nnn2Cc1ccccc1	none (no result: CHT block, CHT allo act)
COc1cccc(CC(=O)N2CCCC(CO)(Cc3ccc(F)cc3F)C2)c1 (configuration not stated)	none
O=[N+]([O-])c1ccc(O)c(C=Nc2ccc3oc(Cc4ccc(Cl)cc4)nc3c2)c1	HSF1 inh -74
CCOC(=O)c1c(C)[nH]c(C(=O)NCc2ccccn2)c1C	none (no result: PHOSPHO1 block, Lipid droplet)
CC1(C)CC(=O)c2ccc(OCc3ccc([N+](=O)[O-])cc3)cc2O1	HSF1 activator 70
Cc1cc(/C([O-])=C(/C(=S)Nc2ccc(F)cc2)[n+]2ccccc2)c(C)n1Cc1ccccc1Cl	none
O=C(Nc1ccncc1)Nc1ccncc1	CHT allo act 10
COC(=O)c1ccccc1NC(=O)CSc1nc2ncccc2[nH]1	PHOSPHO1 block 64
COc1ccc(OCc2nnc(SCC(=O)NC3CC3)n2C)cc1	PHOSPHO1 block 62.8
O=C(N/N=C/c1cc([N+](=O)[O-])ccc1O)NC12CC3CC(CC(C3)C1)C2	HSF1 inh -50
O=C(NCCc1ccccc1Cl)C1CC(=O)N(C2CCCCC2)C1 (configuration not stated)	none (no result: Lipid droplet)
COc1cccc(C(C(=O)NC2CCCC2)N(Cc2cccnc2)C(=O)Cc2cccs2)c1 (configuration not stated)	none
O=C(Nc1nc2ccc(F)cc2s1)c1cccs1	HSF1 activator 80
CCN(CC)S(=O)(=O)c1cc(NC(=O)COC(=O)CCC(=O)c2cccs2)ccc1C	none
COc1ccc2cc3c(N)nn(C(=O)Cc4c[nH]c5ccccc45)c3nc2c1	HSF1 inh -54
CN1C(=O)[C@H]2[C@@H](C3CC3)N3C(=O)CN(CCO)C(=O)[C@@]3(Cc3ccccc3)[C@H]2C1=O	none
COc1ccccc1OCC(=O)NCCSCc1ccccc1Cl	none
COc1cccc(-c2c(C(=O)N/N=C(\C)c3ccc(Cl)s3)nnn2-c2nonc2N)c1	HSF1 activator 56
Cc1[nH]c2ccccc2c1C(=O)CSc1ccc(Cl)cc1	HSF1 activator 54
CCc1cc(=O)oc2c3c(cc(OCC(=O)NCCN4CCOCC4)c12)OC(C)(C)CC3	none
Nn1c(SCc2ccccc2)nnc1-c1ccco1	HSF1 inh -68
Cc1ccc2oc(C(=O)N3CCC(C(N)=O)(N4CCCCC4)CC3)c(C)c2c1	HSF1 inh -76
COc1cccc(C(=O)Nc2ccc(C3CC3(Cl)Cl)cc2)c1 (configuration not stated)	HSF1 activator 103
COc1ccccc1/C=C/c1nc2ccccc2c(=O)o1	none (no result: PHOSPHO1 block, Lipid droplet)
CC(=O)N(C)N(C)c1cc(C)nc(N)n1	none
O=C(OCc1c(F)cccc1Cl)c1cnc(Cl)c(Cl)c1	none
Cc1ccc(-c2nc3c(c(=O)[nH]c(=O)n3Cc3ccccc3)n2Cc2ccccc2)o1	HSF1 activator 62 (no result: CHT block, CHT allo act)
O=C(NNC(=O)C1COc2ccccc2O1)c1cccc([N+](=O)[O-])c1 (configuration not stated)	none
CCCn1c(=O)c2ccccc2n2c(SCc3nc4ccccc4s3)nnc12	none (no result: HSF1 inh, Lipid droplet, HSF1 activator)
O=C(CSc1ccccn1)N1CCN(c2cccc(Cl)c2)CC1	PHOSPHO1 block 83
COC(OC)c1ccnc(-c2ccc(OC(=O)c3cccs3)cc2)n1	none
CCN(CC)c1ccc(NC(=O)COc2ccc(C)cc2)cc1	PHOSPHO1 block 81.4 (no result: Lipid droplet)
Cc1ccccc1NC(=O)/C(C#N)=C/c1ccc[nH]1	none
c1ccc(-c2nc3ccccc3[nH]2)cc1	HSF1 inh -61
CCOc1ccc(/C=C2\SC(=S)N(CCC(=O)O)C2=O)cc1	HSF1 inh -60
COc1cc(OC)cc(C(=O)Oc2ccc(/C=N/Nc3nc4ccccc4s3)cc2OC)c1	HSF1 activator 82.4
Clc1ccc(-c2nnc(CCc3ccccc3)o2)c(Cl)c1	HSF1 activator 69.2 (no result: Lipid droplet)
CCOc1ccc(OCCSc2nc(N)cc(=O)[nH]2)cc1	none
CCn1nc(C(=O)NNC(=O)COc2ccccc2C)c2ccccc2c1=O	HSF1 activator 57
CCOC(=O)CSc1nc2c(sc3ccc([N+](=O)[O-])cc32)c(=O)n1Cc1ccco1	HSF1 activator 253.6
CN1c2ccccc2C(O)=C(C(=S)Nc2ccccc2)S1(=O)=O	none
N=C1/C(=C\c2ccc(-c3cccc(C(=O)O)c3)o2)C(=O)N=C2SC=C(c3ccccc3)N12	PHOSPHO1 block 80
O=C(O)c1cccc(N2C(=O)/C(=C/c3ccc(SCc4ccc(Cl)cc4)o3)SC2=S)c1	none (no result: CHT block, HSF1 inh, CHT allo act, HSF1 activator)
CC(C)[C@H](NC(=O)c1ccc(Cl)c([N+](=O)[O-])c1)C(=O)O	none
CC1(C)CC(=O)C(C(O)c2ccc([N+](=O)[O-])cc2)C(C)(C)N1 (configuration not stated)	none
CCn1c(SCCOc2ccc(Cl)cc2)nnc1-c1cccs1	HSF1 activator 61 (no result: Lipid droplet)
O=C(Cc1nc2ccccc2[nH]c1=O)c1ccccc1	none (no result: CHT block, CHT allo act)
O=C(N/N=C/c1cc([N+](=O)[O-])ccc1O)C12CC3CC(CC(C3)C1)C2	none
CCN(CC)S(=O)(=O)c1ccc(C)c(NC(=S)Nc2cccc(S(=O)(=O)N3CCCCCC3)c2)c1	HSF1 activator 56
O=C(Nc1ccccc1C(=O)Nc1ccccc1)c1ccccc1F	none
CCOC(=O)C1=C(CN2CCN(C(=O)c3ccco3)CC2)NC(=O)NC1c1ccc(OC)cc1 (configuration not stated)	HSF1 inh -88
COc1ccc(C2Nc3ccccc3C(=O)N2Cc2ccccc2)cc1 (configuration not stated)	none (no result: Lipid droplet)
Cc1ccc(/C=C2\SC(=S)N(CCC(=O)NNC(=O)c3ccccc3O)C2=O)cc1	none
CN1CCN(C(=O)/C(=C/c2ccc(F)cc2)c2ccsc2)CC1	none
Oc1ccccc1-c1nnc(-c2ccc(C(F)(F)F)cc2)o1	HSF1 inh -63 (no result: Lipid droplet)
S=C(NN=C1C2CC3CC(C2)CC1C3)Nc1ccccc1	PHOSPHO1 block 92
COc1ccc(CC(CC(=O)O)C(=O)NCc2ccccc2)cc1 (configuration not stated)	none
O=[N+]([O-])c1cccc(/C=N/n2c(C3CCCCC3)n[nH]c2=S)c1	none
